From paper PMC3940870 (Nature, 2013)

Experiments:
[1] = test system: P. berghei sporozoites expressing luciferase; settings: 2.5 mg/kg; stated as known, no reference given; cited from earlier work
[2] = test system: P. falciparum schizonts (Dd2), reinvasion of RBCs; test: Physical disruption/merozoite release assay; format: cell-based, Plasmodium falciparum; settings: ~5×IC50 imidazopyrazine or 1 μM E-64
[3] = test system: P. falciparum NF54 gametocytes; test: Gametocyte viability assay; format: cell-based; settings: Plasmodium falciparum, NF54, 72 h, read-out: IC50, gametocyte viability
Summary of the method: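 NF54 stage III–V gametocytes came from cultures cleared of asexual parasites with 50 mM N-acetyl-D-glucosamine for 3 days, then purified on a discontinuous Percoll gradient. Viability was read by a modified pLDH assay with resazurin substrate after 72-hr exposure. The 9-point series (0.1 nM–1 μM, 0.5 log10 steps) ran in quadruplicate over 2 plates and 2 parasite batches. Controls were 1 μM DHA (MIN) and vehicle (MAX). IC50 came from four-parameter nonlinear regression.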

## O=C1C(O)=C([C@H]2CC[C@H](c3ccc(Cl)cc3)CC2)C(=O)c2ccccc21 [ATQ, atovaquone]
[1]
  causal prophylactic protection: 100%

## CC(C)C[C@H](NC(=O)[C@H]1O[C@@H]1C(=O)O)C(=O)NCCCCN=C(N)N [E-64]
[2]
  reinvasion parasitemia after mechanical rupture of treated schizonts: 2–3%

## C[C@H]1[C@@H](O)O[C@@H]2O[C@@]3(C)CC[C@H]4[C@H](C)CC[C@@H]1[C@@]24OO3 [DHA, dihydroartemisinin]
[3]
  IC50: 15.8 nM
